Screening results: PubChem, several laboratories
An excerpt weighted towards active compounds, which were near 9% of everything screened.
D1 allo mod = allosteric modulators of human D1 dopamine receptor; P21728; HEK293 D1, CRE-luciferase, dopamine EC30 potentiation; actives deviate in either direction; B-score at 10 µM; actives 5.9% (n = 58,000); AID 641;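 active = luminescence count or its row- and column-corrected plate score outside the 99.7% band of the plate's sample wells, on either side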
M1 ag = activates the M1 muscarinic receptor. CHO-M1 cells, Fluo-4 calcium fluorescence, agonist mode; hits give high values. B-score at 10 µM. AID 626. actives 3% (n = 64,000);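 active = fluorescence rise, raw or as B-score row- and column-corrected plate score, outside the 99.7% band of its plate's samples, either direction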
mHtt clearance = mutant huntingtin protein clearance; AID 853; actives 0.42% (n = 47,000); HeLa Exon1htt(103Q)mCFP, aggregate imaging; zero = plate's median compound well; inhibition, % at 1.5 µM;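 active = inhibition of aggregate fluorescence above about 70%, also judged a hit by eye on the cell image, limit read from the data, passing the limit was not always enough; inconclusive = no rule stated for this call; inactive = not judged a hit on image review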;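 note: cells exposed to compound for three days before fixation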
M1 antag = antagonists of rat M1 muscarinic receptor; B-score at 10 µM; P08482; actives 3.4% (n = 64,000); AID 628; CHO-M1 cells, Fluo-4 calcium, ACh EC80 antagonist mode; hits give low values;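 active = calcium fluorescence response, raw or row-and-column corrected B-score, differing from the plate sample mean either way at a set confidence level, mostly lower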
Target sequence (P08482 whole entry, looked up): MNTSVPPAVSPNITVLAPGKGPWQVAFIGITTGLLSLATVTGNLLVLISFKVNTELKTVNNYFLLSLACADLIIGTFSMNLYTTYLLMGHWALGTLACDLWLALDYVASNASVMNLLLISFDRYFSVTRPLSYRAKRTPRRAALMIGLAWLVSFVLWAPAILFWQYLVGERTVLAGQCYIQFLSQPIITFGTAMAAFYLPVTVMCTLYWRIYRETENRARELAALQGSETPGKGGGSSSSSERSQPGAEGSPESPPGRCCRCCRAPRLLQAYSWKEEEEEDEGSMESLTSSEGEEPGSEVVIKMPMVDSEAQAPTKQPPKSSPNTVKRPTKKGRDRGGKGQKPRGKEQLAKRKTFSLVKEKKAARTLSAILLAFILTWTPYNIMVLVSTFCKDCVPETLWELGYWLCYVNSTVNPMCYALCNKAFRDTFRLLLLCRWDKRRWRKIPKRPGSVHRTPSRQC
AP complement = orthogonal test for alternative complement pathway inhibitors; inhibition, % at 5 µM; actives 0.08% (n = 62,000); Human serum alternative complement pathway, LPS-coated ELISA, C3 deposition; tested in compound mixtures;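 active = inhibition above 30% in each of the two pooled mixtures holding the compound, so the lower value exceeds 30%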
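Test system – human serum alternative complement pathway, C3 deposition on LPS-coated wells · Buffer or medium – diluted human serum in Mg2+-EGTA GVB++ · Compound dosing – 5 µM each compound, pools of ten, 50 µM per pool · Schedule – 1 h serum-compound exposure at 37 °C · Measured by – Anti-C3 ELISA, OD 450 nm · Read-out basis – percent inhibition of C3 deposition onto LPS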
M1 agonist conf = rat M1 muscarinic agonism, confirmation; shares compounds with M1 ag; actives 19% (n = 1,700); AID 1488; fluorescence change (max-min) at 10 µM; CHO-M1 cells, Fluo-4 calcium fluorescence, agonist mode; actives lie on both sides;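 active = fluorescence change differs from the solvent-only DMSO control mean at a set confidence level in both duplicate runs; inconclusive = differs from solvent-only control mean in just one of two runs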;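 note: an EC20 dose of acetylcholine follows compound addition during the same imaging run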
M4 agonist ctr = counter-screen for M1 agonists: activity at rat M4 receptor | actives 9% (n = 1,700) | AID 1741 | fluorescence change (max-min) at 10 µM | shares compounds with M1 ag | CHO M4/Gqi5 cells, Fluo-4 calcium fluorescence, agonist mode; actives lie on both sides;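 active = fluorescence change differing from the plate's solvent-only control wells at 99.7% confidence in both duplicates, whether higher or lower; inconclusive = differs from solvent controls in only one of two duplicates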
Large screens that a line does not name were inactive (follow-up assays come after a bar, where shown).

COC(=O)CSc1nnc(CNC(=O)c2ccco2)n1-c1ccc(F)cc1	M1 ag 4.41 | M1 agonist conf inactive | M4 agonist ctr inconclusive
O=C(O)CCc1nnc2n(Cc3ccc(F)cc3)c(=O)c3ccccc3n12	mHtt clearance inconclusive (no result: D1 allo mod)
CCOc1ccccc1C(=O)N1CCN=C1SCc1cccnc1	none
CCOC(=O)c1c(NC(=O)c2ccn(CC)n2)sc2c1CCCC2	none (no result: mHtt clearance)
Cc1ccc(C)c(N2CCN(Cc3nnnn3C3CCCCC3)CC2)c1	M1 ag 10.2 | M1 agonist conf inactive | M4 agonist ctr inactive
CCOC(=O)N1CCC(Nc2c(NCCCN(CC)c3cccc(C)c3)c(=O)c2=O)CC1	none
CCCn1nc(C(=O)Nc2cccc(C(=O)OC)c2)c2ccccc2c1=O	M1 ag 5.69 (no result: mHtt clearance) | M1 agonist conf inactive | M4 agonist ctr inactive
COC(=O)c1ccc(CSc2nc3c(cnn3-c3ccc(Cl)cc3)c(=O)[nH]2)o1	none (no result: mHtt clearance, AP complement)
COc1ccc(CCn2c(-c3ccco3)nc3nc4ccccc4nc32)cc1	M1 ag 3.51, mHtt clearance inconclusive | M1 agonist conf inactive | M4 agonist ctr inactive
O=C(Nc1ccc2c(c1)OCCO2)c1ccc(Br)c(S(=O)(=O)N2CCOCC2)c1	M1 ag 11 (no result: mHtt clearance) | M1 agonist conf inconclusive | M4 agonist ctr inactive
COC(=O)COc1ccc(S(=O)(=O)NCc2ccncc2)cc1	M1 ag 2.7, M1 antag -2 (no result: mHtt clearance) | M1 agonist conf inactive | M4 agonist ctr inconclusive
Cc1nc2scc(-c3ccccc3)c2c(=O)n1N	none (no result: D1 allo mod, mHtt clearance)
Cc1nnc(C)n1/N=C/c1cc(Br)ccc1O	M1 ag 8.2 | M1 agonist conf inactive | M4 agonist ctr inactive
Cn1c(=O)c2c(nc(NCc3ccccc3)n2C)n(C)c1=O	none
CCCN1Cc2cccc(C(=O)N3CCN(c4cc(Cl)ccc4C)CC3)c2C1=O	M1 ag 2.31 (no result: mHtt clearance) | M1 agonist conf inconclusive | M4 agonist ctr inactive
COc1cccc(C(=O)Nc2ccc(-c3nnc(-c4ccco4)o3)cc2)c1	M1 ag 5.6 (no result: D1 allo mod) | M1 agonist conf inactive | M4 agonist ctr inconclusive
O=C(Cc1cccs1)N1CCN(c2nc(-c3ccc(Cl)cc3)cs2)CC1	M1 ag 3.46 | M1 agonist conf -28.5 | M4 agonist ctr inactive
Cc1nc(SCC(=O)NCc2ccco2)c2c3c(sc2n1)CCCC3	none (no result: D1 allo mod)
COc1ccc(-c2[nH]c(-c3ccccc3)nc2SCC(=O)NCc2ccco2)cc1OC	none (no result: D1 allo mod, M1 ag, M1 antag, AP complement)
CCC(=O)Nc1c(C#N)c2nc3ccccc3nc2n1C1CCCCC1	none
CCn1c(CNc2ccc(F)cc2)nnc1SCC(=O)Nc1ccc(OC)cc1OC	none
O=C(NCC1COc2ccccc2O1)C1CCCN(S(=O)(=O)c2cccc3nsnc23)C1 (centres undefined)	M1 ag 3.17 (no result: mHtt clearance) | M1 agonist conf inconclusive | M4 agonist ctr inactive
CC(C)C(OC(=O)c1ccco1)C(=O)NC1CCCCC1 (centres undefined)	M1 ag 2.23 | M1 agonist conf inactive | M4 agonist ctr inactive
CCN(CC)S(=O)(=O)c1ccc(C(=O)N2CCN=C2SC)cc1	M1 ag 15.6 (no result: mHtt clearance) | M1 agonist conf inconclusive | M4 agonist ctr inactive
Cc1c(C(=O)N2CCc3ccccc3C2)sc2nc(-c3ccccc3)cn12	M1 ag 2.44 (no result: mHtt clearance, AP complement) | M1 agonist conf inactive | M4 agonist ctr inconclusive
C1=CN2CCC1C(c1ccccc1)C2 (centres undefined)	M1 ag 43.8, M1 antag -7.97 | M1 agonist conf 428 | M4 agonist ctr inactive
O=C(CSc1nc(-c2ccco2)cc(C(F)(F)F)n1)NCCCn1ccnc1	M1 ag 10.3 | M1 agonist conf inactive | M4 agonist ctr inactive
CCOC(=O)C1CCCN(CCC(=O)Nc2ccc(F)c(F)c2)C1 (centres undefined)	M1 ag 5.8 (no result: mHtt clearance) | M1 agonist conf inactive | M4 agonist ctr inactive
O=C(NC1CCCCC1)C1CC=CCC1C(=O)OCC(Cl)=C(Cl)Cl (centres undefined)	none (no result: D1 allo mod, M1 ag, M1 antag, AP complement)
